# Rpn11 inh: inhibitors of human proteasome Rpn11 | inhibition, % at 20 µM | actives 0.59% (n = 360,000) | human 26S proteasome, Ub4-pepOG fluorescence polarization; 20S core pre-blocked with epoxomicin | AID 588493;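 active = inhibition at 20 µM, scaled to each plate's controls, above about 33%, limit read from the data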
# IDE inh: inhibits human insulin-degrading enzyme in HEK cells | FAbetaB cleavage, fluorescence polarization | inhibition, % at 5.59 µM | actives 0.41% (n = 320,000) | AID 434962;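 active = percent inhibition above the average of all tested compounds plus 3 SD, set per screening campaign, cut at about 16% in these data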;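 also: IDE supplied by intact live HEK cells; FP after avidin binding of uncleaved biotin substrate so inhibition keeps polarization high; 0% = DMSO wells and 100% = 60 µM reference IDE inhibitor Ii1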
# CSN inh: inhibitors of human CSN-mediated cullin deneddylation | Q92905 | Purified CSN, SCF-Nedd8-OG deneddylation, fluorescence polarization | inhibition, % at 12.5 µM | actives 0.38% (n = 360,000);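 active = pattern-corrected inhibition above about 35%, with an unprinted fluorescence ratio check between 0.5 and 1.5, limit read from the data, passing the limit was not always enough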;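 also: 0% = enzyme with substrate and 100% = substrate without enzyme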
# Target sequence (Q92905 whole entry, looked up, one chain of several): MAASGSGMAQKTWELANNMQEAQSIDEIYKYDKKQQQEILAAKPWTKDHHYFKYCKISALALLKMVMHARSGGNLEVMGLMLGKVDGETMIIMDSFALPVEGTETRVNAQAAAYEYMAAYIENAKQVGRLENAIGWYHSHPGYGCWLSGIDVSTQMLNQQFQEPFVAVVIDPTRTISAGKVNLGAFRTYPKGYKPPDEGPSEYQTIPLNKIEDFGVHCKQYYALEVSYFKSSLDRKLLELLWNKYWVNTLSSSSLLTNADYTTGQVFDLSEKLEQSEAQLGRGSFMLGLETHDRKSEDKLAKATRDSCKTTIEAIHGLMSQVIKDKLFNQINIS
#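 Schedule: reaction 90 min, room temperature / Assay system: HEK293T-derived human Csn5 enzyme / Input: Csn5 at 0.24 nM final / Measure: inhibition of Csn5 cleavage, % / Control set: substrate-only high control, full reaction low control / Technique: fluorescence polarization of the substrate / Buffer or medium: Tris/NaCl/DTT buffer, pH 7.5 / Reagent: SCFSkp2-Nedd8OG substrate at 10 nM final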
# HNF4A DNA FP: change in binding of human HNF4 alpha to DNA. P41235. HNF4a-FITC DNA binding, fluorescence polarization, 1 h. activity change, % at 10 µM. actives 0.3% (n = 360,000); in the data active = activity change above about 30%, passing the limit was not always enough
# IDE act: boosts human insulin-degrading enzyme activity in HEK cells. P14735. FAbeta-B cleavage, fluorescence polarization; 0% vehicle, 100% cell-free pure enzyme wells. activation, % at 5.96 µM. actives 0.073% (n = 340,000). AID 493087;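 active = activation above the mean of all tested compounds plus 3 SD, set per screening campaign, cut at about 17% in these data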
# TPT1 inh: blocks Candida albicans tRNA 2'-phosphotransferase | recombinant caTPT1, FP RNA substrate dephosphorylation | inhibition, % at 5 µM | AID 1962 | actives 0.81% (n = 300,000);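 active = inhibition above the mean of all tested compounds plus 3 SD, set per screening campaign, cut at about 24% in these data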;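 also: plate controls were DMSO alone for no effect and ferristatin control at 100 nM for full effect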
# The depositor's hits bear a star; · = no result given. Compounds with a hit are over-represented: about 1.7% of the library has one in this group of screens.
SMILES,Rpn11 inh,IDE inh,CSN inh,HNF4A DNA FP,IDE act,TPT1 inh
CCC1ON(c2ccccc2)C2c3nc4ccccc4n3CC12 (stereo not given),-7,0,-4,1,5,1
CC(OC(=O)Cc1n[nH]c(=O)c2ccccc12)C(=O)N(C)c1ccccc1 (stereo not given),0,·,-1,-4,·,·
CC(OC(=O)/C(C#N)=C/c1ccc(N(C)C)cc1)C(=O)NCc1ccco1 (stereo not given),15,4,15,7,-4,-29
COCCNC(=O)C1(C)CCCN(C(=O)c2cccc(C(F)(F)F)c2)C1 (stereo not given),-1,·,1,0,·,·
O=C1S/C(=C/c2ccccc2)C(=O)N1CC(O)Cn1c2ccccc2c2ccccc21 (stereo not given),-6,7,3,-1,-10,3
C=CC[n+]1c(/C=C2\C=Cc3cc(C)ccc3N2CC)ccc2ccccc21,17,6,18,38*,0,6
Cc1c2c(cc3c1[nH]c1ccccc13)C=NCC2,·,·,65*,64*,-3,·
CCOC1=C2[C@@H](CN(S(=O)(=O)c3ccc(C)cc3)[C@H]2c2ccccc2Cl)[C@H]2C(=O)N(C(C)(C)C)C(=O)[C@H]2C1,4,·,4,-3,·,·
Cc1cccc(C(=O)NCCN2CCOCC2)c1[N+](=O)[O-],-3,1,1,2,28*,-2
C=CCn1c(=O)c(C(=O)Nc2ccccc2C(=O)OCC)c(O)c2ccccc21,-5,-1,4,-1,8,2
COc1cc(/C=C/C(=O)O)cc(Br)c1O,0,1,-3,2,7,-1
c1ccc(Oc2ccc(-n3cnnn3)cc2)cc1,-9,0,1,57*,6,-2
O=C(c1cccc([N+](=O)[O-])c1)c1ccc2[nH]c(=O)[nH]c2c1,-4,-1,97*,4,-1,4
O=C1C=CC2(O[C@H](c3ccccc3)[C@@H](c3ccccc3)O2)[C@H](Sc2ccccc2O)C1,4,·,17,-5,-11,·
Cc1cc(NC(=O)Cn2nc([N+](=O)[O-])c(Br)c2C)no1,6,-3,1,2,-4,-3
c1coc(-c2nnc3sc(Cc4cccs4)nn23)c1,-19,2,35*,-8,3,3
CC1CCCC(C)N1C(=O)CSc1nc(N)cc(N)n1 (stereo not given),-4,2,1,53*,3,1
CCOC(=O)C1=C(C)N=c2s/c(=C\c3cccc(OCC(=O)O)c3)c(=O)n2C1c1ccccc1 (stereo not given),0,·,3,0,1,·
COc1ccc(/C=C\c2onc(C)c2S(=O)(=O)N2CCC(C(=O)NCc3ccco3)CC2)cc1,2,4,3,-6,0,0
CC(C(=O)c1ccc(Br)cc1)[n+]1cccc(NC(=O)c2ccccc2)c1 (stereo not given),-2,-1,1,3,5,1
COCCOC1CCN(C(=O)C2CCC(=O)N(CCc3ccccc3)C2)CC1 (stereo not given),-6,-2,0,-2,-16,3
CCOC(=O)c1c(CSc2ccccc2)n(C)c2cc(Br)c(OCC(O)CNC(CO)(CO)CO)cc12 (stereo not given),13,5,71*,3,1,1
CC1CN(C(=O)c2ccc(Br)c(S(=O)(=O)N3CCOCC3)c2)CC(C)O1 (stereo not given),-1,1,-3,0,2,·
Cc1ccc(C(=O)Nc2ccnc(-c3cccnc3)n2)cc1,2,0,3,0,1,1
CCOc1ncccc1C(=O)NNC(=O)c1ccc(NS(=O)(=O)c2cccs2)cc1,2,0,-2,1,9,-2
SMILES,Rpn11 inh,IDE inh,CSN inh,HNF4A DNA FP,IDE act,TPT1 inh
CC(C)Nc1nc(SC(C)C(=O)Nc2ccccc2)nc(N(C)C)n1 (stereo not given),-1,-5,-2,3,1,1
COc1cc(-c2cc(O)c(-c3ccc4ccccc4n3)c(=O)[nH]2)cc(OC)c1OC,·,·,58*,135,-5,·
CCn1c(CNC(=O)COc2ccc(C(C)C)cc2)nnc1SCC(=O)NC1CCCCC1C (stereo not given),-2,9,70*,3,-9,-3
CS(=O)(=O)N(CC(=O)N1CCN(Cc2ccccc2)CC1)Cc1ccccc1,-3,-2,82*,-4,5,-2
CC1=C(C(=O)N2CCOCC2)C(c2ccc(OC(F)F)cc2)NC(=S)N1c1ccccc1 (stereo not given),3,-5,-3,2,5,-3
COc1ccccc1Nc1nn2c(=O)c3ccc(C(=O)NCc4cccnc4)cc3nc2s1,-1,5,84*,90*,-2,-2
CCCCC(=O)N/N=C/c1ccc(-c2ccc([N+](=O)[O-])cc2)o1,13,5,1,3,2,13
CCOc1ccc(N2C(=O)S/C(=C\c3cc(OC)c(OC)c(OC)c3)C2=O)cc1,-6,1,-4,-2,·,1
COC(=O)c1c(/N=C/NOCc2ccc(Cl)cc2)sc2c1CCN(c1ncc(C(F)(F)F)cc1Cl)C2,-3,2,37*,2,-1,-1
O=C(Nc1nccs1)c1ccc(N2CCOCC2)c([N+](=O)[O-])c1,-3,1,-7,1,-4,-8
COc1ccc(Cl)cc1NC(=O)CN1c2ccccc2CC1C (stereo not given),7,2,-1,33*,2,0
O=C(Cc1c2ccccc2nc2ccccc12)c1ccccc1,-4,-2,-7,-1,7,-3
CCOC(=O)N1CCc2c(sc(NC(=O)c3ccc(S(=O)(=O)N4CCCC4)cc3)c2C#N)C1,50*,2,16,23,-1,20
COC(=O)C1C2CC3c4[nH]c5cc(OC)ccc5c4CCN3CC2CC(OC(=O)CC(C)=O)C1OC (stereo not given),·,·,11,49*,-4,·
CN(C)CCNc1ncnc2c1sc1nc(-c3ccccc3)c3c(c12)CCCC3,11,1,6,22,32*,4
COc1ccc2c(c1)c(C(=O)N/N=C/c1cccc(Br)c1)c(C)n2C,3,18*,-2,4,-6,0
CC(C)C1C(=O)CC(c2ccccc2)NC1c1ccccc1 (stereo not given),1,2,1,38*,4,-3
COc1ccc(C2C(C#N)=C3NC(=O)c4c(sc5c4CCCCC5)N3C3=C2C(=O)CC(C)(C)C3)cc1 (stereo not given),36,5,18,11,-5,23
Cc1ccc(OCC(=O)NCCc2c[nH]c3ccccc23)cc1,-2,5,-1,-1,3,-1
COc1ccc(S(=O)(=O)NCc2cccnc2)cc1NC(=O)c1ccccc1C,64*,·,24,-34,-3,·
COc1ccccc1OCCNC(=O)c1cccc(S(=O)(=O)NCc2ccccc2)c1,6,-1,-2,1,6,·
N#CC(C#N)=Cc1cnc(N2CCN(c3ccccc3)CC2)s1,-4,1,-5,1,2,-1
COc1ccc(NCC(O)COc2ccc(C(C)(C)C)cc2)cc1 (stereo not given),-3,-2,7,-2,22*,-5
